Measurements as given in ChEMBL document CHEMBL1687926, “14-Aminocamptothecins: their synthesis, preclinical activity, and potential use for cancer treatment” (J Med Chem, 2011).
Several values for one entry are separate records, joined by “and”; a condition that tells them apart may be missing. Equal entries are not always repeated.

How the values were obtained:
NCI-H460 [1] = experiment: Cytotoxicity against human H460 cells after 72 hrs by alamar blue assay; format: functional, cell-based
Procedure, shortened: (§1)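 Cells seeded at 4 × 10³ per well and grown 24 h. Compounds dissolved in DMSO and diluted in medium to final concentrations, then incubated 72 h at 37 °C, 5% CO₂. Viable cells read by AlamarBlue; IC₅₀ taken as the concentration giving 50% growth inhibition.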

PC-3 [2] = experiment: Cytotoxicity against human PC3 cells after 72 hrs by alamar blue assay; format: functional, cell-based; settings: PC-3, 72 h; procedure, shortened: as §1
HT-29 [3] = experiment: Cytotoxicity against human HT-29 cells after 72 hrs by alamar blue assay; format: functional, cell-based; settings: HT-29, 72 h; procedure, shortened: as §1
SK-MEL-2 = experiment: Cytotoxicity against human SK-MEL-2 cells after 72 hrs by alamar blue assay; format: functional, cell-based; settings: SK-MEL-2, 72 h; procedure, shortened: as §1
A-375 = experiment: Cytotoxicity against human A375 cells after 72 hrs by alamar blue assay; format: functional, cell-based; settings: A-375, 72 h; procedure, shortened: as §1
Malme-3M = experiment: Cytotoxicity against human MALME-3M cells after 72 hrs by alamar blue assay; format: functional, cell-based; procedure, shortened: as §1
DU-145 = experiment: Cytotoxicity against human DU145 cells after 72 hrs by alamar blue assay; format: functional, cell-based; settings: DU-145, 72 h; procedure, shortened: as §1
LNCaP = experiment: Cytotoxicity against human LNCAP cells after 72 hrs by alamar blue assay; format: functional, cell-based; procedure, shortened: as §1
IGROV-1 = experiment: Cytotoxicity against human IGROV1 cells after 72 hrs by alamar blue assay; format: functional, cell-based; settings: IGROV-1, 72 h; procedure, shortened: as §1
NCI-H460 [4] = experiment: Cytotoxicity against human H460 cells after 72 hrs by alamar blue assay in presence of 40 mg/ml HSA; format: functional, cell-based; settings: NCI-H460, 72 h
Procedure, shortened: (§2)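 H460 cells seeded at 4 × 10³ per well and grown 24 h. Compounds then cocultured with cells for 72 h at 37 °C, with or without 40 mg/mL human serum albumin. Viability read by AlamarBlue; IC₅₀ = 50% growth inhibition. Ratio compares the IC₅₀ with HSA to the IC₅₀ without.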

NCI-H460 [5] = experiment: Ratio IC50 for human H460 cells after 72 hrs in presence of 40 mg/ml HSA to IC50 for human H460 cells after 72 hrs; format: functional; procedure, shortened: as §2
[6] = Cytotoxicity against human MESSA cells after 72 hrs by alamar blue assay; format: functional, cell-based; settings: MES-SA; procedure, shortened: as §1
[7] = Cytotoxicity against human MES-SA/Dx5 cells overexpressing MDR1 after 72 hrs by alamar blue assay; format: functional, cell-based; settings: MES-SA/Dx5, 72 h; procedure, shortened: as §1
NCI-H69 = experiment: Cytotoxicity against human H69 cells after 72 hrs by alamar blue assay; format: functional, cell-based; settings: NCI-H69, 72 h; procedure, shortened: as §1
[8] = Resistance ratio of IC50 for human MES-SA/Dx5 cells overexpressing MDR1 after 72 hrs to IC50 for human MESSA cells after 72 hrs; format: functional
Procedure, shortened: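 Cytotoxicity compared in MDR1-overexpressing lines and their parental wild-type lines. 72 h exposure at 37 °C, viability by AlamarBlue, IC₅₀ at 50% growth inhibition. Resistance ratio = IC₅₀ in overexpressing line / IC₅₀ in parental line.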

[9] = Cytotoxicity against human bone marrow cell by CFU-GM assay; format: cell-based
[10] = Cytotoxicity against mouse bone marrow cell by CFU-GM assay; format: cell-based
Procedure, shortened: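 CFU-GM colony assay on normal human bone marrow (thawed) or mouse femoral marrow (freshly extracted). Human colonies scored after 16-18 days. IC₅₀ taken from triplicate assays.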

[11] = Ratio of IC50 for mouse bone marrow cell to IC50 for human bone marrow cell; format: cell-based; settings: bone marrow cells
Procedure, shortened: (§3)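 CFU-GM colony assay in triplicate at 2 × 10⁴ cells per culture, using thawed normal human bone marrow or fresh mouse femoral marrow. Colonies were scored after 16-18 days. The IC50 or IC90 from each species gave the mouse/human ratio.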

[12] = Ratio of IC90 for mouse bone marrow cell to IC90 for human bone marrow cell; format: ADME, cell-based; settings: bone marrow cells; procedure, shortened: as §3
[13] = Tmax in CD-1 mouse plasma at 50 mg/kg, ip by LC/MS/MS analysis; format: ADME, organism-based; parameters: dose 50 mg/kg, route intraperitoneal
Procedure, shortened: (§4)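 CD-1 mice (~25 g) given 50 mg/kg ip in 5% DMSO/5% Tween 80 in water; three mice per time point, sampled up to 480 min. Blood taken by cardiac puncture into EDTA, then whole brain excised and homogenized in water. Proteins precipitated with ice-cold acetonitrile containing propranolol internal standard; supernatant analysed by HPLC/MS/MS.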

[14] = Cmax in CD-1 mouse plasma at 50 mg/kg, ip by LC/MS/MS analysis; format: ADME, organism-based; parameters: dose 50 mg/kg, route intraperitoneal; procedure, shortened: as §4
[15] = AUC in CD-1 mouse plasma at 50 mg/kg, ip by LC/MS/MS analysis; format: ADME, organism-based; parameters: dose 50 mg/kg, route intraperitoneal; procedure, shortened: as §4
[16] = Half life in CD-1 mouse plasma at 50 mg/kg, ip by LC/MS/MS analysis; format: ADME, organism-based; parameters: dose 50 mg/kg, route intraperitoneal; procedure, shortened: as §4
[17] = Tmax in CD-1 mouse brain at 50 mg/kg, ip by LC/MS/MS analysis; format: ADME, organism-based; parameters: dose 50 mg/kg, route intraperitoneal; procedure, shortened: as §4
[18] = Cmax in CD-1 mouse brain at 50 mg/kg, ip by LC/MS/MS analysis; format: ADME, organism-based; parameters: dose 50 mg/kg, route intraperitoneal; procedure, shortened: as §4
[19] = AUC in CD-1 mouse brain at 50 mg/kg, ip by LC/MS/MS analysis; format: ADME, organism-based; parameters: dose 50 mg/kg, route intraperitoneal; procedure, shortened: as §4
[20] = Half life in CD-1 mouse brain at 50 mg/kg, ip by LC/MS/MS analysis; format: ADME, organism-based; parameters: dose 50 mg/kg, route intraperitoneal; procedure, shortened: as §4
[21] = Ratio of drug level in brain to plasma in CD-1 mouse at 50 mg/kg, ip; format: ADME, organism-based; parameters: dose 50 mg/kg, route intraperitoneal; procedure, shortened: as §4
NCI-H460 [22] = experiment: Antitumor activity against human H460 cells xenografted in nu/nu mouse assessed as tumor growth inhibition at 40 mg/kg, po QD for 5 days followed by 2days without treatment for 2 weeks; format: functional; parameters: scale not given: the % may be the effect or the level left
Procedure, shortened: (§5)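 Female nude (nu/nu) mice (males for prostate model) implanted sc in the flank with tumor cells (1 × 10⁶ for H460). Dosing began at 100-150 mm³, 10 mice/group. Oral gavage in 5% DMSO/5% Tween 80/1% CMC in water, 5 days on/2 off per cycle, 2 or 4 cycles. Volume = length×width²/2, measured twice weekly. TGI = (1 − ΔT/ΔC)×100; TGD = extra days to reach 500 mm³ versus control.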

NCI-H460 [23] = experiment: Antitumor activity against human H460 cells xenografted in nu/nu mouse assessed as tumor growth delay at 40 mg/kg, po QD for 5 days followed by 2days without treatment for 2 weeks; format: functional; procedure, shortened: as §5
HT-29 [24] = experiment: Antitumor activity against human HT-29 cells xenografted in nu/nu mouse assessed as tumor growth inhibition at 40 mg/kg, […]; format: functional; parameters: scale not given: the % may be the effect or the level left; settings: route oral
HT-29 [25] = experiment: Antitumor activity against human HT-29 cells xenografted in nu/nu mouse assessed as tumor growth delay at 40 mg/kg, […]; format: functional; settings: route oral
PC-3 [26] = experiment: Antitumor activity against human PC3 cells xenografted in nu/nu mouse assessed as tumor growth inhibition at 40 mg/kg, po QD for 5 days followed by 2 days without treatment for 2 weeks; format: functional; parameters: scale not given: the % may be the effect or the level left; procedure, shortened: as §5
PC-3 [27] = experiment: Antitumor activity against human PC3 cells xenografted in nu/nu mouse assessed as tumor growth delay at 40 mg/kg, po QD for 5 days followed by 2 days without treatment for 2 weeks; format: functional; procedure, shortened: as §5
Mus musculus [28] = experiment: Toxicity in nu/nu mouse assessed as body weight loss at 40 mg/kg, po QD for 5 days followed by 2 days without treatment for 2 weeks; format: organism-based; parameters: dose 40 mg/kg, route oral; settings: in vivo
Procedure, shortened: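 Female nude (nu/nu) mice (males for prostate model) bearing sc xenografts, dosing started at 100-150 mm³, 10/group. Oral gavage in 5% DMSO/5% Tween 80/1% CMC in water, QD 5 days on/2 off per cycle, 2 or 4 cycles. Body weight recorded twice weekly; maximum loss reported.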

Mus musculus [29] = experiment: Toxicity in nu/nu mouse assessed as body weight loss at 40 mg/kg, po QD for 5 days followed by 4 days without treatment for 2 weeks; format: organism-based; parameters: dose 40 mg/kg, route oral; settings: in vivo
H69AR = experiment: Cytotoxicity against human H69AR cells overexpressing MRP1 after 72 hrs by alamar blue assay
[30] = Resistance ratio of IC50 for human H69AR cells overexpressing MRP1 after 72 hrs s to IC50 for human H69 cells after 72 hrs

## CCc1c2c(nc3ccccc13)-c1c(N)c3c(c(=O)n1C2)COC(=O)[C@]3(O)CC
NCI-H460 [1]; Homo sapiens, NCI-H460, 72 h
  IC50: 7 nM
NCI-H460 [1]; nci-h460
  IC50: 12 nM
PC-3 [2]
  IC50: 24 nM
HT-29 [3]
  IC50: 300 nM
SK-MEL-2
  IC50: 130 nM
A-375
  IC50: 7 nM
Malme-3M
  IC50: 1200 nM
DU-145
  IC50: 1200 nM
LNCaP
  IC50: 120 nM
IGROV-1
  IC50: 20 nM
NCI-H460 [4]
  IC50: 120 nM
NCI-H460 [5]
  Ratio: 10
[6]
  IC50: 4 nM
[7]
  IC50: 12 nM
NCI-H69
  IC50: 110 nM
[8]
  Ratio: 3
[9]; Homo sapiens, Bone marrow cell
  IC50: 620 nM
[9]; human, bone marrow cells
  IC90: 4500 nM
[10]
  IC50: 110 nM
[11]
  selectivity ratio: 6
[12]
  selectivity ratio: 650
[13]
  Tmax: 1 h
[14]
  Cmax: 300 ng/mL
[15]
  AUC: 1070 ng·h/mL
[16]
  half-life: 4.17 h
[17]
  Tmax: 1 h
[18]
  Cmax: 300 ng/mL
[19]
  AUC: 750 ng·h/mL
[20]
  half-life: 4 h
[21]
  Kp: 70
NCI-H460 [22]
  Activity: 84%
NCI-H460 [23]
  Time: 14 days
HT-29 [24]
  Activity: 101%
HT-29 [25]
  Time: 30 days
PC-3 [26]
  Activity: 107%
PC-3 [27]
  Time: 45 days
Mus musculus [28]
  Activity: 4%
Mus musculus [29]
  Activity: 3% and 8%
H69AR
  IC50: 240 nM
[30]
  Ratio: 2.2
